Reference: ChEMBL document CHEMBL5058577, “EUbOPEN Chemogenomics Library 2 (Multiplex)” (2022)

Test system: Fibroblast
Experiment: Multiplex assay against human fibroblast
Type: toxicity, cell-based
Outline: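 Live cells were stained at seeding with Hoechst33342, BioTracker Green Microtubule Cytoskeleton Dye, MitoTracker Red and Annexin V Alexa Fluor 680, then imaged on a CQ1 microscope at 37°C and 5% CO2 after compound addition. CellPathfinder machine-learning gating split cells into Hoechst high-intensity objects or normal cells. Normal cells were split into healthy, pyknosed or fragmented nuclei, and pyknosed cells into mitotic or apoptotic. Tubulin, mitochondrial-mass and membrane-permeability phenotypes are per cents of healthy-nucleus cells.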

[1] = 12 h, 1 µM, compound concentration 1 uM, replicate 1
[2] = 12 h, 1 µM, compound concentration 1 uM, replicate 2
[3] = 12 h, 10 µM, compound concentration 10 uM, replicate 1
[4] = 12 h, 10 µM, compound concentration 10 uM, replicate 2
[5] = 24 h, 1 µM, compound concentration 1 uM, replicate 1
[6] = 24 h, 1 µM, compound concentration 1 uM, replicate 2
[7] = 24 h, 10 µM, compound concentration 10 uM, replicate 1
[8] = 24 h, 10 µM, compound concentration 10 uM, replicate 2
[9] = 48 h, 1 µM, compound concentration 1 uM, replicate 1
[10] = 48 h, 1 µM, compound concentration 1 uM, replicate 2
[11] = 48 h, 10 µM, compound concentration 10 uM, replicate 1
[12] = 48 h, 10 µM, compound concentration 10 uM, replicate 2

Cl.Cl.OCCOCCN1CCN(C(c2ccccc2)c2ccc(Cl)cc2)CC1 (configuration not stated) [HYDROXYZINE HYDROCHLORIDE]
Population Apoptotic (%) [1]: 43%
Population Fragmented Nuclei (%) [1]: 11%
Population Healthy Nuclei (%) [1]: 75%
Population Hoechst High Intensity Objects (%) [1]: 1%
Population Membrane Permeable-Phenotype (%) [1]: 0%
Population Mitochondria Different-Phenotype (%) [1]: 4%
Population Mitotic Cells (%) [1]: 56%
Population Normal (%) [1]: 98%
Population Pyknosed Nuclei (%) [1]: 13%
Population Tubulin-Different-Phenotype (%) [1]: 25%
Total Cell Count [1]: 177
Population Apoptotic (%) [2]: 51%
Population Fragmented Nuclei (%) [2]: 22%
Population Healthy Nuclei (%) [2]: 57%
Population Hoechst High Intensity Objects (%) [2]: 7%
Population Membrane Permeable-Phenotype (%) [2]: 8%
Population Mitochondria Different-Phenotype (%) [2]: 6%
Population Mitotic Cells (%) [2]: 48%
Population Normal (%) [2]: 92%
Population Pyknosed Nuclei (%) [2]: 20%
Population Tubulin-Different-Phenotype (%) [2]: 46%
Total Cell Count [2]: 155
Population Apoptotic (%) [3]: 47%
Population Fragmented Nuclei (%) [3]: 27%
Population Healthy Nuclei (%) [3]: 58%
Population Hoechst High Intensity Objects (%) [3]: 2%
Population Membrane Permeable-Phenotype (%) [3]: 0%
Population Mitochondria Different-Phenotype (%) [3]: 14%
Population Mitotic Cells (%) [3]: 52%
Population Normal (%) [3]: 97%
Population Pyknosed Nuclei (%) [3]: 14%
Population Tubulin-Different-Phenotype (%) [3]: 45%
Total Cell Count [3]: 247
Population Apoptotic (%) [4]: 40%
Population Fragmented Nuclei (%) [4]: 19%
Population Healthy Nuclei (%) [4]: 47%
Population Hoechst High Intensity Objects (%) [4]: 7%
Population Membrane Permeable-Phenotype (%) [4]: 7%
Population Mitochondria Different-Phenotype (%) [4]: 6%
Population Mitotic Cells (%) [4]: 59%
Population Normal (%) [4]: 92%
Population Pyknosed Nuclei (%) [4]: 32%
Population Tubulin-Different-Phenotype (%) [4]: 58%
Total Cell Count [4]: 178
Population Apoptotic (%) [5]: 30%
Population Fragmented Nuclei (%) [5]: 9%
Population Healthy Nuclei (%) [5]: 78%
Population Hoechst High Intensity Objects (%) [5]: 1%
Population Membrane Permeable-Phenotype (%) [5]: 2%
Population Mitochondria Different-Phenotype (%) [5]: 6%
Population Mitotic Cells (%) [5]: 70%
Population Normal (%) [5]: 98%
Population Pyknosed Nuclei (%) [5]: 12%
Population Tubulin-Different-Phenotype (%) [5]: 30%
Total Cell Count [5]: 163
Population Apoptotic (%) [6]: 44%
Population Fragmented Nuclei (%) [6]: 26%
Population Healthy Nuclei (%) [6]: 54%
Population Hoechst High Intensity Objects (%) [6]: 5%
Population Membrane Permeable-Phenotype (%) [6]: 5%
Population Mitochondria Different-Phenotype (%) [6]: 3%
Population Mitotic Cells (%) [6]: 55%
Population Normal (%) [6]: 94%
Population Pyknosed Nuclei (%) [6]: 18%
Population Tubulin-Different-Phenotype (%) [6]: 47%
Total Cell Count [6]: 154
Population Apoptotic (%) [7]: 51%
Population Fragmented Nuclei (%) [7]: 28%
Population Healthy Nuclei (%) [7]: 62%
Population Hoechst High Intensity Objects (%) [7]: 1%
Population Membrane Permeable-Phenotype (%) [7]: 1%
Population Mitochondria Different-Phenotype (%) [7]: 10%
Population Mitotic Cells (%) [7]: 48%
Population Normal (%) [7]: 98%
Population Pyknosed Nuclei (%) [7]: 9%
Population Tubulin-Different-Phenotype (%) [7]: 47%
Total Cell Count [7]: 284
Population Apoptotic (%) [8]: 36%
Population Fragmented Nuclei (%) [8]: 29%
Population Healthy Nuclei (%) [8]: 50%
Population Hoechst High Intensity Objects (%) [8]: 9%
Population Membrane Permeable-Phenotype (%) [8]: 6%
Population Mitochondria Different-Phenotype (%) [8]: 6%
Population Mitotic Cells (%) [8]: 63%
Population Normal (%) [8]: 90%
Population Pyknosed Nuclei (%) [8]: 20%
Population Tubulin-Different-Phenotype (%) [8]: 66%
Total Cell Count [8]: 198
Population Apoptotic (%) [9]: 60%
Population Fragmented Nuclei (%) [9]: 17%
Population Healthy Nuclei (%) [9]: 68%
Population Hoechst High Intensity Objects (%) [9]: 4%
Population Membrane Permeable-Phenotype (%) [9]: 0%
Population Mitochondria Different-Phenotype (%) [9]: 3%
Population Mitotic Cells (%) [9]: 39%
Population Normal (%) [9]: 95%
Population Pyknosed Nuclei (%) [9]: 13%
Population Tubulin-Different-Phenotype (%) [9]: 31%
Total Cell Count [9]: 175
Population Apoptotic (%) [10]: 42%
Population Fragmented Nuclei (%) [10]: 34%
Population Healthy Nuclei (%) [10]: 56%
Population Hoechst High Intensity Objects (%) [10]: 3%
Population Membrane Permeable-Phenotype (%) [10]: 2%
Population Mitochondria Different-Phenotype (%) [10]: 5%
Population Mitotic Cells (%) [10]: 57%
Population Normal (%) [10]: 96%
Population Pyknosed Nuclei (%) [10]: 9%
Population Tubulin-Different-Phenotype (%) [10]: 44%
Total Cell Count [10]: 155
Population Apoptotic (%) [11]: 80%
Population Fragmented Nuclei (%) [11]: 22%
Population Healthy Nuclei (%) [11]: 69%
Population Hoechst High Intensity Objects (%) [11]: 4%
Population Membrane Permeable-Phenotype (%) [11]: 0%
Population Mitochondria Different-Phenotype (%) [11]: 7%
Population Mitotic Cells (%) [11]: 19%
Population Normal (%) [11]: 95%
Population Pyknosed Nuclei (%) [11]: 8%
Population Tubulin-Different-Phenotype (%) [11]: 62%
Total Cell Count [11]: 272
Population Apoptotic (%) [12]: 37%
Population Fragmented Nuclei (%) [12]: 36%
Population Healthy Nuclei (%) [12]: 47%
Population Hoechst High Intensity Objects (%) [12]: 6%
Population Membrane Permeable-Phenotype (%) [12]: 11%
Population Mitochondria Different-Phenotype (%) [12]: 2%
Population Mitotic Cells (%) [12]: 62%
Population Normal (%) [12]: 94%
Population Pyknosed Nuclei (%) [12]: 15%
Population Tubulin-Different-Phenotype (%) [12]: 57%
Total Cell Count [12]: 200
